Screens from PubChem BioAssay.
PostGolgi yeast – growth inhibition of a yeast mutant, post-Golgi transport screen. post-Golgi transport phenotypic cell assay. inhibition, % at 10 µM. actives 0.9% (n = 98,000). AID 739;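 note: yeast cells grown in 1536-well plates; yeast grown about 18 h at 30C before absorbance read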
PostGolgi ctrl – yeast control strain growth, post-Golgi counter-screen | efflux-deficient yeast background strain, growth absorbance A615, 16 h | inhibition, % at 10 µM | actives 5% (n = 98,000) | AID 738
tolC growth inh – E. coli tolC mutant growth inhibition. growth inhibition, % at 10 µM (by protocol). actives 2.2% (n = 65,000). E. coli BW25113 tolC mutant growth, OD615;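 active = growth inhibition at or above a cutoff equal to the mean over every tested compound plus 3 SD, cut at about 60% in these data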;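 note: growth measured after 20 h incubation at 37 °C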
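signal = optical density read at 615 nm | test system = E. coli ΔtolC::kan strain BW25113 | timing = 20 h compound exposure of bacteria at 37 °C | buffer or medium = LB medium plus 50 µg/mL kanamycin | compound dosing = 10 µM final, single dose | evaluation = % inhibition of E. coli growth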
PLAP act – activates human placental alkaline phosphatase; P05187; purified PLAP enzyme, luminescent substrate read-out; hits give high values; activation fold at 20 µM; actives 1.2% (n = 96,000); AID 696; in the data active = activation fold above about 2
Ecoli WT expand – E. coli BW25113 growth inhibition, expanded screen. OD600 absorbance. growth inhibition, % at 100 µM. actives 0.15% (n = 98,000). AID 710;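 active = growth inhibition above about 50% at one test dose, limit read from the data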;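 note: growth measured after 20 h incubation at 37 °C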
HePTP inh – human HePTP phosphatase inhibition; P35236; recombinant HePTP phosphatase activity, OD absorbance; inhibition, % at 20 µM; actives 0.64% (n = 110,000); AID 521; in the data active = inhibition above about 50%;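 note: plate controls were vehicle for no effect and reference inhibitor for full effect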
Target sequence (P35236 whole entry, looked up): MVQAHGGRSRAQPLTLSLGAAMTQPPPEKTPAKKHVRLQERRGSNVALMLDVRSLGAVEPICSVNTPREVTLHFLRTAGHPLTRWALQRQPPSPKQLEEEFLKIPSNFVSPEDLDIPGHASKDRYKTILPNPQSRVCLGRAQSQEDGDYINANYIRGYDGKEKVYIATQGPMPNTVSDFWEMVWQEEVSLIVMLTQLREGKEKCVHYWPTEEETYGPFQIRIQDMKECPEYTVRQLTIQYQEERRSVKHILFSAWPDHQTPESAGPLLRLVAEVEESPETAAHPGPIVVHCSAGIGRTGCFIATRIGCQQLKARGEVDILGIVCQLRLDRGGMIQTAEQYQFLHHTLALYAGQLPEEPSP
* hit, by the source's call. Most compounds without a hit are left out; they make up all but 5.4% or so of the library. Cut-off read from the data, not from the text of the source, unless noted: active = inhibition above about 30%; inactive = the rest.

For COc1cc2c(cc1OC)C(C(=O)Nc1ccc3c(c1)OCCO3)C1c3ccccc3CCN1C2=O (stereo not given) the results were PostGolgi yeast 13, PostGolgi ctrl 7, tolC growth inh 9, Ecoli WT expand -2 and HePTP inh 9.
`CCCCCCn1c2c(c(=N)c3c1CCC3)CCC2` gave PostGolgi yeast -6, PostGolgi ctrl 17, tolC growth inh 90*, PLAP act 0.8, Ecoli WT expand 24 and HePTP inh 3.
CC1CCCCN1c1nc(-c2ccncc2)nc2ccccc12 (stereo not given) was read as PostGolgi yeast 17, PostGolgi ctrl 73*, tolC growth inh 100*, PLAP act 1, Ecoli WT expand 5 and HePTP inh 2.
For Cc1cc(C(=O)OCC(=O)Nc2nc(-c3ccccc3)cs2)c(C)o1 the results were PostGolgi yeast -6, PostGolgi ctrl -3, tolC growth inh 6, PLAP act 1, Ecoli WT expand -3 and HePTP inh 4.
COc1c(OC(C)=O)ccc(/C=C/c2ccc3ccccc3n2)c1[N+](=O)[O-] was read as PostGolgi yeast -2, PostGolgi ctrl 73*, PLAP act 1.3 and Ecoli WT expand -16.
`CC1CCN(C(=O)CSc2ccc(-c3ccc(F)cc3)nn2)CC1` gave PostGolgi yeast 4, PostGolgi ctrl 8, tolC growth inh 4, PLAP act 0.9, Ecoli WT expand 3 and HePTP inh 0.
CCN(CC)S(=O)(=O)c1ccc(C(=O)OCn2nnc3ccccc3c2=O)cc1 was read as PostGolgi yeast 89*, PostGolgi ctrl 78*, tolC growth inh 23, PLAP act 1 and Ecoli WT expand -14.
For COc1cccc(-c2nc(CS(=O)(=O)CC(=O)NCc3ccccc3OC)c(C)o2)c1 the results were PostGolgi yeast 0, PostGolgi ctrl 2, tolC growth inh -8, Ecoli WT expand 0 and HePTP inh -6.
For NC1=NC(c2cn(-c3ccccc3)nc2-c2cccs2)n2c(nc3ccccc32)N1 (stereo not given) the results were PostGolgi yeast 22, PostGolgi ctrl 9, tolC growth inh 100*, PLAP act 1.8, Ecoli WT expand 6 and HePTP inh 3.
For CN=C(NOCc1ccccc1)c1nonc1N the results were HePTP inh -2.
`Cc1ccccc1N=C(NOCc1ccccc1)c1nonc1N` gave PostGolgi yeast 10, PostGolgi ctrl 36*, Ecoli WT expand -8 and HePTP inh 6.
O=C1OC(c2ccccc2)=C/C1=C/c1ccc(-c2ccc([N+](=O)[O-])cc2Br)o1 was read as HePTP inh 104*.
Cc1onc(-c2ccccc2Cl)c1C(=O)Nc1nnc(-c2ccc(Br)cc2)s1 was read as PostGolgi yeast -20, PostGolgi ctrl 16, PLAP act 1.3 and Ecoli WT expand -11.
For Cc1ccc(OCC(=O)Oc2ccc(C(=O)c3ccccc3)cc2C)c(C)c1 the results were HePTP inh 104*.
Screening CC1=CC(C)(C)N(C(=O)C(Cc2ccccc2)N2C(=O)c3ccccc3C2=O)c2ccccc21 (stereo not given) returned HePTP inh -9.
Screening Cc1ccc(/C(C#N)=C\c2cn(C)c3ccccc23)cc1 returned PostGolgi yeast -4, PostGolgi ctrl 34*, tolC growth inh 44, PLAP act 0.8, Ecoli WT expand -10 and HePTP inh -9.
O=C(NCc1cccnc1)C1c2ccccc2C(=O)N1C1CCCCCC1 (stereo not given) was read as PostGolgi yeast -7, PostGolgi ctrl 8, tolC growth inh -2, PLAP act 0.9, Ecoli WT expand 0 and HePTP inh 9.
COc1nc(N2CCCCCC2)nc(N2CCCCCC2)n1 was read as PostGolgi yeast 23, PostGolgi ctrl 32*, tolC growth inh 42, PLAP act 1.3, Ecoli WT expand 2 and HePTP inh -5.
For Cc1cccn2cc(CNS(=O)(=O)c3cccc(F)c3)nc12 the results were PostGolgi yeast 0, PostGolgi ctrl 3, PLAP act 2.3* and Ecoli WT expand 9.
Cc1cccc(Nc2ncccc2C(=O)NCc2cccs2)c1C was read as PostGolgi yeast -8, PostGolgi ctrl 34*, PLAP act 0.7 and Ecoli WT expand -15.
For COc1cccc(N(C(=O)CNC(=O)c2ccco2)C(C(=O)NC2CCCCC2)c2ccncc2)c1 (stereo not given) the results were PostGolgi yeast 4, PostGolgi ctrl 38*, tolC growth inh -11, PLAP act 1.6, Ecoli WT expand 0 and HePTP inh 4.
For O=C(Nc1ccc(Cl)c(C(F)(F)F)c1)c1ccccc1Br the results were HePTP inh 2.
`CC(C)(C)c1ccc(OCc2nc(-c3ccccn3)no2)c(Br)c1` gave PostGolgi yeast -1, PostGolgi ctrl 32*, tolC growth inh 100*, PLAP act 1.5, Ecoli WT expand 3 and HePTP inh 4.
For Cn1c(=O)oc2cc(S(=O)(=O)N3CCOCC3)ccc21 the results were PostGolgi yeast 2, PostGolgi ctrl 30, tolC growth inh -12, PLAP act 0.8, Ecoli WT expand -8 and HePTP inh 13.
Cc1cc(NC(=O)c2c(F)cccc2Cl)n(-c2nc3ccccc3[nH]2)n1 was read as PostGolgi yeast -2, PostGolgi ctrl 17, PLAP act 2.6* and Ecoli WT expand 2.
CCOc1ccc(C(=O)N2CCN(c3ccccc3OC)CC2)cc1OCC was read as HePTP inh 1.
`Clc1c(CSc2nc3ccccc3o2)nc2sccn12` gave PostGolgi yeast -2, PostGolgi ctrl 36*, tolC growth inh 19, PLAP act 0.8, Ecoli WT expand 0 and HePTP inh 13.
Screening COc1ccc(N2C(=O)/C(=C/c3cn(Cc4ccccc4)c4ccccc34)C(=O)NC2=S)cc1 returned HePTP inh -16.
For CCC(C)c1ccc(OCCOc2ccc(Cl)cc2/C=N/n2cnnc2)cc1 (stereo not given) the results were HePTP inh -9.
For COc1ccc(C(=O)Nc2nc(-c3cccs3)cs2)cc1 the results were PostGolgi yeast 1, PostGolgi ctrl 16, tolC growth inh 98*, PLAP act 0.8, Ecoli WT expand -3 and HePTP inh -10.
For COc1ccc(N2C(=O)C3C(C2=O)C2(C)C(=O)C3(C)C(c3ccccc3)=C2c2ccccc2)cc1 (stereo not given) the results were HePTP inh -12.
COC(=O)c1cc(OC)c(OC)cc1NC(=O)c1c(-c2ccccc2Cl)noc1C was read as PostGolgi yeast 22, PostGolgi ctrl 37*, tolC growth inh 17, PLAP act 1.7, Ecoli WT expand 0 and HePTP inh 5.
For CCCNC(=O)c1cn(CC)c2cc(N3CCN(C)CC3)c(F)cc2c1=O the results were PostGolgi yeast -3, PostGolgi ctrl 2, PLAP act 1.5 and Ecoli WT expand 100*.
Cc1nc(NC(=O)c2ccccc2)sc1-c1csc(Nc2ccc(O)cc2)n1 was read as HePTP inh 9.
